This is an account of results in ChEMBL document CHEMBL1152548, “Structural and biological evaluation of some loloatin C analogues” (Bioorg Med Chem, 2009).

For orientation: MIC means the least concentration at which growth counts as inhibited. Read a high MIC as a less susceptible organism.

The test system of one series is Staphylococcus aureus. Kind of series: Antibacterial activity against Staphylococcus aureus ATCC 29213 after 24 to 96 hrs by twofold serial dilution method. The series is classed as functional. The gist of the method:
(§1)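 Strains kept at -70 °C, grown at 30 °C on blood agar and suspended in physiological saline to OD 0.1 at 595 nm. The suspension was diluted 10× and 2 µL added to 100 µL nutrient broth with yeast extract. Peptides came from an ethanol stock (4 g/L), were diluted in water and twofold diluted in broth (64 to 1 mg/L). Plates were incubated at 30 °C for 24–96 h. MIC was the lowest concentration inhibiting growth.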

The subject of series [1] is Staphylococcus epidermidis. Kind of series: Antibacterial activity against Staphylococcus epidermidis ATCC 12228 after 24 to 96 hrs by twofold serial dilution method. The format is functional. The gist of the method:
as §1

A further series deals with Bacillus cereus. Kind of series: Antibacterial activity against Bacillus cereus ATCC 11778 after 24 to 96 hrs by twofold serial dilution method. The series is classed as functional. The gist of the method: as §1
The next series relates to Pseudomonas aeruginosa. Kind of series: Antibacterial activity against Pseudomonas aeruginosa ATCC 27853 after 24 to 96 hrs by twofold serial dilution method. The format is functional. The gist of the method: as §1
A further series deals with Enterococcus faecalis. Kind of series: Antibacterial activity against Enterococcus faecalis ATCC 29212 after 24 to 96 hrs by twofold serial dilution method. The format is functional. The gist of the method:
as §1

In a further series the test system is Escherichia coli. Kind of series: Antibacterial activity against Escherichia coli ATCC 25922 after 24 to 96 hrs by twofold serial dilution method. The series is classed as functional. The gist of the method:
as §1

Series [2] relates to erythrocyte (Homo sapiens). Kind of series: Cytotoxicity against human erythrocytes assessed as induction of hemolysis at 10 uL after 4 hrs.
Series [3] can be described thus: Solubility in 30% DMSO. The format is physicochemical.

Converted amounts (≈) assume the structure as drawn.

Consider `CC(C)C[C@@H]1NC(=O)[C@H](CCCN)NC(=O)[C@H](C(C)C)NC(=O)[C@H](Cc2c[nH]c3ccccc23)NC(=O)[C@@H](CC(=O)O)NC(=O)[C@H](CC(N)=O)NC(=O)[C@H](Cc2ccccc2)NC(=O)[C@H](Cc2c[nH]c3ccccc23)NC(=O)[C@@H]2CCCN2C(=O)[C@@H](Cc2ccc(O)cc2)NC1=O`, for which the MIC (in the series with Staphylococcus aureus; in series [1]; in the series with Bacillus cereus; in the series with Pseudomonas aeruginosa; in the series on Enterococcus faecalis; with Escherichia coli) was above 64 µg/mL throughout.

With `CC(C)C[C@@H]1NC(=O)[C@H](CCCN)NC(=O)[C@H](C(C)C)NC(=O)[C@@H]2O[C@H](CNC(=O)[C@H](CC(N)=O)NC(=O)[C@H](Cc3ccccc3)NC(=O)[C@H](Cc3c[nH]c4ccccc34)NC(=O)[C@@H]3CCCN3C(=O)[C@@H](Cc3ccc(O)cc3)NC1=O)[C@@H](OCc1ccccc1)[C@@H]2O`, the Activity entry in series [2] is “Toxic”. For the same compound, the MIC was above 64 µg/mL against Staphylococcus aureus; 32 µg/mL (≈ 24.9 µM) in series [1]; 64 µg/mL (≈ 49.9 µM) with Bacillus cereus; above 64 µg/mL against Pseudomonas aeruginosa; above 64 µg/mL against Enterococcus faecalis; above 64 µg/mL against Escherichia coli. The solubility result in series [3] is recorded as “Insoluble”.

For `CC(C)C[C@@H]1NC(=O)[C@H](CCCN)NC(=O)[C@H](C(C)C)NC(=O)[C@@H]2O[C@H](CNC(=O)[C@H](CC(N)=O)NC(=O)[C@@H](Cc3ccccc3)NC(=O)[C@H](Cc3c[nH]c4ccccc34)NC(=O)[C@@H]3CCCN3C(=O)[C@@H](Cc3ccc(O)cc3)NC1=O)[C@@H](OCc1ccccc1)[C@@H]2O`, in series [2], the Activity result was “Non-toxic”. In addition, the MIC (with Staphylococcus aureus; in series [1]; against Bacillus cereus; against Pseudomonas aeruginosa; in the series on Enterococcus faecalis; in the series on Escherichia coli) was above 64 µg/mL throughout. For the same compound, the solubility result in series [3] is “Insoluble”.

For the compound `CC(C)C[C@@H]1NC(=O)[C@H](CCCN)NC(=O)[C@H](C(C)C)NC(=O)[C@H](Cc2c[nH]c3ccccc23)NC(=O)[C@H](CC(=O)O)NC(=O)[C@H](CC(N)=O)NC(=O)[C@H](Cc2ccccc2)NC(=O)[C@H](Cc2c[nH]c3ccccc23)NC(=O)[C@@H]2CCCN2C(=O)[C@@H](Cc2ccc(O)cc2)NC1=O`, in series [2], the Activity entry is on record as “Toxic”. For the same compound, the MIC in the series with Staphylococcus aureus was 64 µg/mL (≈ 47.9 µM); in series [1], 32 µg/mL (≈ 24 µM); in the series on Bacillus cereus, 32 µg/mL (≈ 24 µM); against Pseudomonas aeruginosa it was above 64 µg/mL; with Enterococcus faecalis, above 64 µg/mL; against Escherichia coli it was above 64 µg/mL. Moreover, in series [3], the solubility result is listed as “Insoluble”.

Consider `CC(C)C[C@@H]1NC(=O)[C@H](CCCN)NC(=O)[C@H](C(C)C)NC(=O)[C@H](Cc2c[nH]c3ccccc23)NC(=O)[C@H](CC(=O)O)NC(=O)[C@H](CC(N)=O)NC(=O)[C@@H](Cc2ccccc2)NC(=O)[C@H](Cc2c[nH]c3ccccc23)NC(=O)[C@@H]2O[C@H](CNC1=O)[C@@H](OCc1ccccc1)[C@@H]2O`, for which the Activity entry in series [2] is reported as “Non-toxic”. Further, the MIC (against Staphylococcus aureus; in series [1]; in the series on Bacillus cereus; against Pseudomonas aeruginosa; against Enterococcus faecalis; with Escherichia coli) was above 64 µg/mL each time. The solubility result in series [3] is listed as “Insoluble”.

For the compound `CC(C)C[C@@H]1NC(=O)[C@H](CCCN)NC(=O)[C@H](C(C)C)NC(=O)[C@H](Cc2c[nH]c3ccccc23)NC(=O)[C@H](CC(=O)O)NC(=O)[C@@H]2O[C@H](CNC(=O)[C@H](Cc3c[nH]c4ccccc34)NC(=O)[C@@H]3CCCN3C(=O)[C@@H](Cc3ccc(O)cc3)NC1=O)[C@@H](OCc1ccccc1)[C@@H]2O`, the Activity result in series [2] is “Non-toxic”. The MIC (in the series on Staphylococcus aureus; in series [1]; against Bacillus cereus; against Pseudomonas aeruginosa; with Enterococcus faecalis; against Escherichia coli) was above 64 µg/mL throughout.

On to `CC(C)C[C@@H]1NC(=O)[C@H](CCCN)NC(=O)[C@H](C(C)C)NC(=O)[C@H](Cc2c[nH]c3ccccc23)NC(=O)[C@H](CC(=O)O)NC(=O)[C@H](CC(N)=O)NC(=O)[C@@H](Cc2ccccc2)NC(=O)[C@H](Cc2c[nH]c3ccccc23)NC(=O)[C@@H]2CCCN2C(=O)[C@@H](Cc2ccc(O)cc2)NC1=O` [LOLOATIN C], for which the Activity entry in series [2] is recorded as “Toxic”. Also, the MIC in the series with Staphylococcus aureus is 8 µg/mL (≈ 5.99 µM); in series [1], 8 µg/mL (≈ 5.99 µM); with Bacillus cereus, 8 µg/mL (≈ 5.99 µM); in the series on Pseudomonas aeruginosa, above 64 µg/mL; in the series on Enterococcus faecalis it was 8 µg/mL (≈ 5.99 µM); in the series on Escherichia coli it was above 64 µg/mL.
